Only some compounds are listed: those with a hit (about 1.6% of all), similar ones and a draw of the others.
ADAM10 inh – ADAM10 inhibition, QFRET primary screen; recombinant ADAM10, EDANS/DABCYL FRET peptide cleavage, 3 h; inhibition, % at 7 µM; hit rate 0.62% among 370,000;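 active means inhibition above a per-campaign cutoff equal to the mean of compounds falling between control-based bounds plus 3 SD, cut at about 20% in these data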
Target sequence (O14672 214-748 limits assumed): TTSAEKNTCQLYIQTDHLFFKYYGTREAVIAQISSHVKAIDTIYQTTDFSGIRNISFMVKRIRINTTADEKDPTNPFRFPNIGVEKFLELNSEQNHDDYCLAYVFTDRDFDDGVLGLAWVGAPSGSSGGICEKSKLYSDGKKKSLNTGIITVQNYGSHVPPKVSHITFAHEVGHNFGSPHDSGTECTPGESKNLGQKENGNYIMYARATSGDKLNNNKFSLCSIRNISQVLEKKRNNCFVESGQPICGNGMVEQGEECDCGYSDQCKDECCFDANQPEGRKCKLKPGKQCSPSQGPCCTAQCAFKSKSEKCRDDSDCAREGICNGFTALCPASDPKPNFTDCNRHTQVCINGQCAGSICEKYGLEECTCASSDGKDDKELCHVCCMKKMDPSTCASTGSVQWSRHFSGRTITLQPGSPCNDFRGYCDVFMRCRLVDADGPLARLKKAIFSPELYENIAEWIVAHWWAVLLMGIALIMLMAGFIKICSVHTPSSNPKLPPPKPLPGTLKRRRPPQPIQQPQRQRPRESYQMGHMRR
Tn7 DDE FP – disrupts Tn7 cyclic peptide binding to fibrin D-Dimer-E complex. P02675. FP displacement of FITC-Tn7 peptide from fibrin DD(E); 0% = median of compound wells per plate. inhibition, % at 8.3 µM. hit rate 0.13% among 370,000. AID 720508;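 active means inhibition above the mean of compounds falling within the control limits plus 3 SD of them, cut at about 14% in these data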
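assay system = human clot-derived fibrin DD(E) complex | quantity = Fibrin-DD(E) at 2 µM final | timing = 10 min preincubation, 3 h with tracer, room temperature | signal = fluorescence polarization | measure = percent inhibition | benchmarks = high control wells with 10 µM unlabelled Aha-Tn7 peptide (full inhibition) | replicates = singlicate testing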
DDE Tn6 FP inh – DD(E)-Tn6 binding inhibition, primary FP screen; P02675; Fibrin DD(E) TRITC-Tn6 fluorescence polarization displacement; inhibition, % at 8.3 µM; hit rate 0.21% among 370,000;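 active means inhibition above a per-campaign cutoff: mean of compounds within control limits plus 3 SD, cut at about 15% in these data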
ADAM17 inh – ADAM17 inhibition, QFRET primary screen | hit rate 0.83% among 370,000 | recombinant ADAM17, EDANS/DABCYL FRET peptide cleavage | inhibition, % at 6.95 µM | P78536;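 active means inhibition above the mean of compounds lying between control limits plus 3 SD, set per campaign, cut at about 8.5% in these data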
MT1-MMP act inh – inhibitors of human MT1-MMP activation | HT1080 RFP-PRO-GFP cells, GFP/RFP ratio fluorescence, overnight; percent of plate control window, DMSO zero | P50281 | AID 651647 | GFP/RFP ratio change, % at 20 µM | hit rate 0.061% among 360,000;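 active means GFP/RFP ratio change of at least 30% with cell ATP level not reduced by more than half and red fluorescence within 50% of control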
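system = RFP-PRO-GFP reporter HT1080 cells | dosing = 20 µM single dose, 1% DMSO | timing = overnight cell settling, then overnight compound exposure, 37 °C, 5% CO2 | read-out basis = GFP/RFP fluorescence ratio | controls = DMSO and RFP-L50D-GFP cell wells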
ADAM10 confirm – human ADAM10 inhibition, confirmation; shares compounds with ADAM10 inh; ADAM10 QFRET peptide cleavage, EDANS fluorescence; inhibition, % at 6.95 µM; hit rate 1% among 2,100; AID 743208;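 active means inhibition above about 20% chosen separately for each screening run, limit read from the data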
ADAM17 counter – inhibits human ADAM17 in ADAM10 exosite counter-screen; shares compounds with ADAM10 inh; ADAM17 QFRET peptide cleavage, EDANS fluorescence; inhibition, % at 6.95 µM; hit rate 0.5% among 2,100;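 active means mean triplicate inhibition above the solvent-only control wells' mean plus 3 SD, cut at about 12% in these data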
Each line names hits and unclear results; the compound was inactive in the other large screens (follow-up assays come after a bar, where shown).

O=C(Nc1ccc2[nH]c(=S)sc2c1)Nc1ccccc1F	ADAM10 inh 24 | ADAM10 confirm inactive | ADAM17 counter inactive
COc1ccc(Nc2nc(N)c([N+](=O)[O-])c(NC3CCCCC3)n2)cc1	ADAM10 inh 31 | ADAM10 confirm inactive | ADAM17 counter inactive
CC(=O)c1ccc(OCC(=O)N2CCN(S(=O)(=O)c3ccc(C)cc3C)CC2)cc1	ADAM10 inh 84 | ADAM10 confirm inactive | ADAM17 counter inactive
COc1cc(C=Nn2c(-c3cc(C)[nH]n3)n[nH]c2=S)cc(Br)c1O	none (no result: MT1-MMP act inh)
O=C(NNC(=S)Nc1ccc(Cl)cc1Cl)c1ccc(N2CCOCC2)c([N+](=O)[O-])c1	none
CSc1ccc(Cn2c(C)c(C(=O)NCc3ccc4c(c3)OCCO4)sc2=O)cc1	ADAM10 inh 20.4 | ADAM10 confirm inactive | ADAM17 counter inactive
COC(=O)[C@]12C[C@H](CC(=O)N3CCOCC3)C(=O)N(Cc3ccccc3)C1=C[C@H](COCc1ccccc1)O[C@@H]2C	none (no result: MT1-MMP act inh)
COc1ccc(N2CCN(S(=O)(=O)c3c(C)noc3/C=C/N(C)C)CC2)cc1	none
COc1ccc(-c2cn(-c3ccc(C)cc3C)c(=S)[nH]2)cc1OC	ADAM10 inh 20 | ADAM10 confirm inactive | ADAM17 counter inactive
Oc1ccccc1C(Nc1nccs1)c1ccc2cccnc2c1O (configuration not stated)	ADAM10 inh 20 | ADAM10 confirm inactive | ADAM17 counter inactive
CCCC1CCC2(CC1)CCC2OC(=S)NCCc1ccc(Cl)cc1 (configuration not stated)	none (no result: MT1-MMP act inh)
O=C(NC1CCCC1)N1CCC(c2nc3ccc(Cl)cc3[nH]2)CC1	none (no result: MT1-MMP act inh)
CCOC(=O)[C@@H]1[C@H]2COc3ccc(Br)cc3[C@H]2N2C(=O)N(c3cccc(F)c3)C(=O)[C@]12C	ADAM10 inh 20.0 | ADAM10 confirm inactive | ADAM17 counter inactive
Cc1ccc(-c2cc(C(=O)NN=C/C=C/c3ccco3)[nH]n2)cc1C	ADAM10 inh 20 (no result: MT1-MMP act inh) | ADAM10 confirm inactive | ADAM17 counter inactive
CC(=O)C1=C(C)NC(=S)NC1c1ccc(F)cc1 (configuration not stated)	none (no result: MT1-MMP act inh)
Cc1onc(-c2ccccc2)c1C(=O)NC(=S)NNC(=O)c1cccnc1	ADAM10 inh 24 | ADAM10 confirm inactive | ADAM17 counter inactive
Cc1ccc(S(=O)(=O)Nc2ccc(Cl)cc2)cc1NC(=O)c1cc2c(s1)CCCC2	ADAM10 inh 23.6, ADAM17 inh 10.0 | ADAM10 confirm inactive | ADAM17 counter inactive
COc1ccccc1-c1cc(C(=O)N/N=C/C=C/c2ccccc2[N+](=O)[O-])c2ccccc2n1	ADAM10 inh 20 | ADAM10 confirm inactive | ADAM17 counter inactive
COc1ccc2nc(SCC(=O)Nc3ccc(S(=O)(=O)N4CCCC4)cc3)c(C#N)cc2c1	ADAM10 inh 72 | ADAM10 confirm 20 | ADAM17 counter inactive
CNC(=S)N/N=C/c1cn(CCOc2ccc(OC)cc2)c2ccccc12	ADAM10 inh 20 | ADAM10 confirm inactive | ADAM17 counter inactive
CCNC(=S)NNC(=O)c1cnccn1	none (no result: MT1-MMP act inh)
O=c1cc(CO)oc(C(Nc2ccccn2)c2cccc(F)c2)c1O (configuration not stated)	none
O=C(N[C@H](Cc1ccccc1)C(=O)N1CCN(Cc2ccccn2)CC1)[C@H]1O[C@@H](n2ccc(=O)[nH]c2=O)[C@H](O)[C@@H]1O	none (no result: MT1-MMP act inh)
O=C(CC1SC(=Nc2ccccc2)N(Cc2ccccn2)C1=O)Nc1ccc(Br)cc1 (configuration not stated)	ADAM10 inh 22 | ADAM10 confirm inactive | ADAM17 counter inactive
COc1ccc(N/N=C(\C#N)C(N)=O)cc1	none
Cc1ccc2c(c1)C(CS(=O)(=O)NCCc1ccccc1)NC2 (configuration not stated)	none (no result: MT1-MMP act inh)
Cc1ccc(NC(=O)COC(=O)CN2C(=O)C3CCCCC3C2=O)cc1S(=O)(=O)N1CCOCC1 (configuration not stated)	none

Screens from PubChem.
